CR mimetic SO: caloric restriction mimetics inhibiting age-related superoxide in yeast; 0.18% of 330,000 active; S. cerevisiae aged cells, superoxide DHE fluorescence; active compounds read low; AID 2690; superoxide response (% of plate mean), % at 10 µM;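 active = superoxide response under a set limit, about three screen SD below normal, cut at about 65% in these data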;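 also: yeast aged for seven days with compound at 30 °C before DHE staining; 100% = average MFI of all compound-treated wells on the plate with controls excluded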
T cruzi inh: T. cruzi replication inhibition; T. cruzi beta-gal in NIH3T3, luminescence, 90 h; inhibition, % (test concentration not listed); 1.4% of 300,000 active;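 active = mean inhibition across valid replicates above about 55%, limit read from the data; inconclusive = mean below that limit but half or more replicates reach it; inactive = mean below it, under half of replicates reach it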;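 also: signal also drops with host cell toxicity which is not excluded here; 0% = plate median of DMSO wells and 100% = zero luminescence signal; higher percent means less beta-gal luminescence so fewer parasites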
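System: NIH/3T3 fibroblasts plus reporter T. cruzi. Medium: DMEM plus 2% FBS. Probe or stimulus: 5000 reporter trypomastigotes per well. Compound: single 50 nL compound addition per well in DMSO. Incubation: co-culture of at least 90 h after 3 h attachment. Detection: GalScreen β-gal luminescence, detergent lysis, 60 min. Evaluation: parasite load inhibition, %.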
HIF act: HIF pathway transcriptional activation; U2OS HRE-luciferase reporter, luminescence; normalized: DMSO 0%, desferrioxamine 100%; activation, % at 7.5 µM (by protocol); 0.32% of 300,000 active; AID 1910;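 active = mean activation of at least 10% of the iron chelator positive control signal, with at least half of replicates also reaching 10%; inconclusive = mean and replicate majority disagree about reaching 10%; inactive = mean and most replicates under 10%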
NRP1-CendR mod: alters CendR peptide binding to human NRP-1; FAM-RPARPAR peptide binding to NRP-1, fluorescence polarization; inhibition, % at 25 µM; 0.85% of 360,000 active;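 active = inhibition or corrected inhibition above about 18%, plus a signal ratio from 0.5 to 1.5, limit read from the data, passing the limit was not always enough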
Target sequence (O14786 whole entry, looked up): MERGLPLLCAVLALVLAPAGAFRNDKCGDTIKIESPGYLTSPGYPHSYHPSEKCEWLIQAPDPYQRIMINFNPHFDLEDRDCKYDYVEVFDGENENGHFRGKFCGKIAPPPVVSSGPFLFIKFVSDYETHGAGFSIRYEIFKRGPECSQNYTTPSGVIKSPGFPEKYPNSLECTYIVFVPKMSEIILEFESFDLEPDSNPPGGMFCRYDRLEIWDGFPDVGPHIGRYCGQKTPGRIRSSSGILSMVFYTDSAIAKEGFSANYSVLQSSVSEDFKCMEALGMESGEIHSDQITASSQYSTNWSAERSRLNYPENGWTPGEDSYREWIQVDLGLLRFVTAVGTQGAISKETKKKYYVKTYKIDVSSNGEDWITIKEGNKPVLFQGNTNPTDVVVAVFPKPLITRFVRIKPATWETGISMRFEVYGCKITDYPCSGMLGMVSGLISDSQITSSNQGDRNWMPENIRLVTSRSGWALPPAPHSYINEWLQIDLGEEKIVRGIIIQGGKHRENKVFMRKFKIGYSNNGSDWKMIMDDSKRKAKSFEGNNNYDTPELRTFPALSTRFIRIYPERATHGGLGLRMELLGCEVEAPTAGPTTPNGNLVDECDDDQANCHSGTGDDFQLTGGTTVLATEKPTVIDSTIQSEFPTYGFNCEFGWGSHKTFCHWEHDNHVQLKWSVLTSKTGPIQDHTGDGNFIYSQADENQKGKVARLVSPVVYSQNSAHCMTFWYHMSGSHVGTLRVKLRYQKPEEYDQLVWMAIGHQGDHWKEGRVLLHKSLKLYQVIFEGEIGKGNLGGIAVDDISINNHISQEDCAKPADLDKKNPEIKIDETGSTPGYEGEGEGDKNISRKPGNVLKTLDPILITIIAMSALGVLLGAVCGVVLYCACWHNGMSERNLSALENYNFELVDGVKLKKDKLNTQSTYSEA
AI-2 QS mod: Vibrio harveyi AI-2 quorum sensing modulation; 0.4% of 300,000 active; Vibrio harveyi JMH597 AI-2 luminescence/OD600 ratio, 9 h; active compounds read low; strain lacks LuxN and CqsS sensors; 0 = neutral-control median; AID 2094; activity change, % at 7.5 µM; in the data active = activity change below about -75%, passing the limit was not always enough; inconclusive = no clear call, values can overlap the other calls;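 also: luminescence divided by OD600 gain over 9 h not by final OD600 alone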
V-ATPase pHluor: regulators of yeast V-ATPase proton transport. 0.37% of 350,000 active. response, % at 10 µM. AID 504577. S. cerevisiae, pHLuorin cytosolic pH fluorescence; in the data active = response mostly above about 7.3%, no sharp cut-off; inactive = mostly below about 5.4%; also: actives read high
* marks the source's active call; other numbers are inactive results; ? = inconclusive; nt = not tested or not shown. Compounds with a hit are over-represented: about 3% of the library has one in this group of screens.

SMILES | CR mimetic SO | T cruzi inh | HIF act | NRP1-CendR mod | AI-2 QS mod | V-ATPase pHluor
CCOC(=O)N/N=C\C=C\c1ccco1 | 104.7 | 4.8 | 0.2 | -11.6 | 19.1 | -1.0
CCN1CCC(NC(=O)Nc2ccc(F)cc2)CC1 | 99.2 | -3.5 | -0.2 | -11.3 | 6.3 | 1.3
COc1ccc(NC(=O)c2cccc(Cn3cc(Br)c([N+](=O)[O-])n3)c2)c(C)c1 | 77.7 | 68.1* | -0.2 | 8.3 | 21.4 | -2.2
CNC(=O)COC(=O)c1ccccc1C(=O)c1ccc(Cl)c([N+](=O)[O-])c1 | nt | 29.6 | -7.6 | 13.7 | 41.3 | 1.6
COc1cc(/C=C/c2ccc3cccc(O)c3n2)cc(Br)c1OC | 87.4 | 71.8* | -3.9 | -9.7 | 18.8 | 3.6
C[n+]1ccc(/C=C/c2ccccc2O)c2ccccc21 | 94.0 | 69.7* | 0.0 | 12.0 | 12.8 | 1.3
O=C(O)CCN1C(=O)c2ccc(NC(=O)c3ccco3)cc2C1=O | 100.0 | nt | nt | 21.0* | 9.2 | 4.4
CCN1CCN(c2ncc(C(=O)N3CCN(c4ccccc4OC)CC3)c3ccccc23)CC1 | nt | nt | nt | 21.6* | nt | 1.1
O=C1CC[C@@H](OCc2ccccc2)CCN1CC[C@H](Sc1ccccc1)c1ccccc1 | 99.1 | 20.5 | -0.1 | 29.1* | 21.4 | -2.1
COc1ccccc1CN1CC(C(=O)NCCN(C)CCc2ccccc2)CCC1=O (stereo unspecified) | 98.2 | 60.4* | -0.1 | -1.3 | 19.4 | -6.6
O=C(NCCF)C1Nc2ccc(OC(F)(F)F)cc2C2C=CCC12 (stereo unspecified) | 99.9 | -2.4 | -1.0 | 5.1 | 14.4 | 5.6
NC(=O)C1=C[C@@H](c2ccc(Br)cc2)C[C@@H](OCc2ccc(CO)cc2)O1 | 99.2 | 0.3 | 0.3 | 7.2 | -2.1 | 5.5
CS(=O)(=O)c1ccc2nc(NC(=O)CCNC(=O)c3ccc([N+](=O)[O-])cc3)sc2c1 | nt | nt | nt | -5.9 | nt | -1.1
NC(=O)C1CCCN(C(=O)CCCNC(=O)c2ccc(Cl)cc2)C1 (stereo unspecified) | 83.5 | -3.7 | -0.1 | 28.2* | 6.4 | -0.6
CCC1(C)CC(c2nc(-c3ccc(OC)cc3)cs2)CCS1 (stereo unspecified) | 101.4 | 13.4 | -0.8 | 32.3* | 27.0 | 1.3
Nc1ncc2c(n1)-c1cc(Cl)ccc1SC2 | 103.1 | 72.0* | -0.7 | -0.9 | 13.6 | 0.4
CCCCn1c(NC(=O)c2ccco2)c(S(=O)(=O)c2ccc(C)cc2)c2nc3ccccc3nc21 | nt | 11.5 | 0.0 | -160.4 | -8.4 | 0.8
CCOC(=O)c1cnc(-n2nc(C)cc2C)nc1NC(C)c1ccccc1 (stereo unspecified) | 99.6 | 60.1* | -0.4 | 2.5 | 29.6 | 4.8
CC(=O)c1cccc(NC(=O)/C(=C\c2cccnc2)NC(=O)c2ccc(C)cc2)c1 | 96.7 | -8.0 | -0.9 | 3.3 | 22.8 | 5.5
Cc1ccc2cc(CN(c3ccccc3C)S(=O)(=O)c3ccccc3)c(=O)[nH]c2c1 | 101.2 | 1.8 | nt | 24.6* | 6.2 | -1.4
c1ccc(CCn2nnnc2C(c2cccnc2)N2CCN(c3nc4ccccc4s3)CC2)cc1 (stereo unspecified) | 84.9 | 60.1* | nt | 2.6 | 21.1 | 0.5
COC(=O)C(Cc1cnc(Cl)s1)(C(=O)OC)c1ccc(C(F)(F)F)cc1[N+](=O)[O-] | 100.2 | -10.2 | -0.4 | 5.3 | -0.7 | 13.5
O=C(COC(=O)c1ccc[nH]c1=O)NC1CCCCCC1 | 121.2 | -17.6 | 0.1 | -5.9 | 2.7 | -2.4
CCn1c(SCc2ccc(OC)c(F)c2)nc2ccccc2c1=O | 98.2 | 20.4 | 0.7 | 16.3 | 12.7 | 5.0
Cc1nn(C)c(C(=O)N/N=C/c2ccc(Br)cc2)c1Cl | 61.5* | -8.9 | 0.0 | 0.3 | 20.3 | 4.1
O=C(CN1CCOCC1)Nc1ccc(-c2nc3ccccc3[nH]2)cc1 | 102.4 | 0.2 | 2.3 | -2.6 | 18.0 | -0.2
O=C(NC(=S)Nc1ccccc1N1CCOCC1)c1cccs1 | 94.6 | -12.2 | 0.2 | -8.8 | 10.4 | 2.5

Bioassay records as filed in PubChem.
